Screening results: PubChem BioAssay, Broad Institute
Sampled rows, rich in hits. Any-hit rate of the full collection: about 1.3%.
ERp5 block = inhibitors of ERp5-driven insulin aggregation, primary screen, biochemical, turbidity, absorbance 650 nm, single point. Protein disulfide-isomerase A6 (Homo sapiens), Q15084. 90 min. inhibition, % at 9.99 µM. hit rate 0.05% among 350,000. AID 651711, 2012;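 active means mean replicate inhibition above about 25%, with every replicate also reaching it, limit read from the data, passing the limit was not always enough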
FN deposition inh = inhibitors of fibronectin matrix deposition, primary screen, AH1F cells, Alexa488-fibronectin fluorescence, plate reader | AH1F fibroblasts, overnight | inhibition, % at 12.6 µM | hit rate 0.086% among 350,000;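 active means mean inhibition across replicates of 30% or more, regardless of how many single replicates reach that level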
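Assay system: AH1F fibroblasts / Quantity: 10000 cells per well / Medium: DMEM plus 2% serum, read in PBS / Reagent: labelled fibronectin 24 nM / Dosing: single dose, pinned / Times: 1 h cell attachment, overnight exposure to compound and label / Signal: fluorescence, ex 485 nm, em 525 nm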
SIRT5 inh = SIRT5 desuccinylase inhibitors, primary screen, biochemical, fluorescence imaging, single point, set 5; inhibition, % at 15 µM; Purified SirT5, succinyl-peptide AMC, trypsin-coupled fluorescence; AID 652115, 2013; hit rate 1.1% among 330,000; in the data active means inhibition above about 15%
PDI turbidity = inhibitors of human PDI, primary screen, biochemical, turbidity, single point, plate reader | inhibition, % at 10 µM | AID 588391, 2011 | PDI insulin aggregation turbidity, A650, 90 min | Protein disulfide-isomerase (Homo sapiens), P07237 | hit rate 0.052% among 350,000;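 active means mean inhibition across replicates of 30% or more, whatever share of single replicates reach that level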
AF4-AF9 inh = inhibitors of AF4 peptide binding to AF9, primary screen, biochemical, AlphaScreen, biotin-AF4 peptide, FLAG-AF9, single point. inhibition, % at 10 µM. hit rate 0.47% among 350,000. Protein AF-9 (Homo sapiens), P42568. AID 651704, 2012;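 active means every replicate reaching a set inhibition limit, whatever the replicate mean, cut at about 25% in these data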
Target sequence (P42568 whole entry, looked up): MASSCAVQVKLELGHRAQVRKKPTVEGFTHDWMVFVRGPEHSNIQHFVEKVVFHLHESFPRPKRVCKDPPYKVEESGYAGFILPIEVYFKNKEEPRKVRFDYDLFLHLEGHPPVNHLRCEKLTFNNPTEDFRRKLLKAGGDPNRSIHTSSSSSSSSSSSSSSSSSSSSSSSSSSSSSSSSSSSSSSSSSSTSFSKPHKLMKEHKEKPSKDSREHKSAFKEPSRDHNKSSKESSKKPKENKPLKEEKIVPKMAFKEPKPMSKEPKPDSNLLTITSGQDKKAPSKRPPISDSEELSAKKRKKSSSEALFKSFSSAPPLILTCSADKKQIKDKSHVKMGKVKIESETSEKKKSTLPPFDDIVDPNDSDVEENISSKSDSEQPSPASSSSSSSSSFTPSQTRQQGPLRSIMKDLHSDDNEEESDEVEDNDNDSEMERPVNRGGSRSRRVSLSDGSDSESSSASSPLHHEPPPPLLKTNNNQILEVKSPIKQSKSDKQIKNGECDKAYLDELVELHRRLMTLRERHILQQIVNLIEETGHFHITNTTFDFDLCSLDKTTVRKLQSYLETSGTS
Numbers stand for hits; – = inactive; · = not tested or not shown.

SMILES	ERp5 block	FN deposition inh	SIRT5 inh	PDI turbidity	AF4-AF9 inh
COc1ccc(CCN(Cc2cc3ccc(C)cc3n3nnnc23)C(C)=O)cc1OC	–	–	26	–	–
CCOc1cc(/C=N/NC(=O)c2ccncc2)ccc1OS(C)(=O)=O	·	–	·	–	·
CCN(C[C@H]1N[C@@](C)(C(=O)OC)[C@H]2C(=O)N(C)C(=O)[C@@H]12)C(=O)c1ccc(F)cc1	–	–	28	–	–
CCOC(=O)C1=C(COC(=O)c2ccco2)NC(=O)NC1CC (stereo unspecified)	–	–	–	–	29
O=C(NN1C(=O)C2C(c3ccccc3)C=CC(c3ccccc3)C2C1=O)c1ccccc1 (stereo unspecified)	–	–	–	–	–
NCC(O)CN(c1ccccc1)c1ccccc1 (stereo unspecified)	–	–	38	–	–
C[C@H](CO)N1C[C@H](C)[C@@H](CN(C)S(=O)(=O)c2ccccc2)Oc2c(cccc2N(C)C)C1=O	–	–	25.0	–	–
CN1CCN(C(=O)C2CCN(c3ncc(C(F)(F)F)cc3Cl)CC2)CC1	–	–	37	–	–
COc1ccc(C(C#N)N2N=C(C)CC2c2ccccc2)cc1 (stereo unspecified)	–	–	–	–	–
CN(CCc1ccccc1)c1cc2c(c3c1ccn3C)C1CCC2O1 (stereo unspecified)	–	–	–	·	28
C[C@H]1CCCCO[C@H](CN(C)CC2CC2)[C@@H](C)CN([C@@H](C)CO)C(=O)c2cc(NC(=O)Nc3ccc4c(c3)OCO4)ccc2O1	–	–	–	·	34.6
Cc1ccc(C(=O)N/C(=C\c2ccc(-c3ccc(Br)cc3)o2)C(=O)NCCCN(C)C)cc1	–	–	–	–	25
CC(=O)Nc1ccc(C=NNc2ccc(S(=O)(=O)Nc3ccccc3C(=O)O)cc2[N+](=O)[O-])cc1	–	–	17	–	–
CCn1cc(C(=O)O)c(=O)c2cnc(N3CCN(C(=S)NC(=O)c4ccc(OC)cc4)CC3)nc21	–	–	29	–	–
COc1ccc(CCNC(=O)COC(=O)CCC(=O)c2ccc(F)cc2)cc1OC	–	–	20	–	–
O=C1c2ccc(Cl)cc2S(=O)(=O)c2cccc(C(=O)N3CCN(c4ncc(Br)cn4)CC3)c21	–	–	·	–	–
COC(=O)[C@@]12C[C@@H](CC(=O)NCc3ccccc3)C(=O)N(Cc3ccccc3)C1=CCC(C)(C)C2	–	–	35.6	·	·
CCCCN1CC(=O)N2[C@H](c3ccc(OC)cc3)[C@@H]3C(=O)N(CC)C(=O)[C@@H]3[C@]2(Cc2ccccc2)C1=O	–	–	27	–	–
COc1ccc(CN2CCN(Cc3ccco3)CC2)cc1	–	–	–	–	–
Cc1noc(C)c1NC(=O)N(C)C[C@H]1OCCCC[C@@H](C)Oc2ccc(NC(=O)Nc3ccc(C(F)(F)F)cc3)cc2C(=O)N([C@H](C)CO)C[C@@H]1C	–	–	17	·	–
O=C(CNC(=O)[C@@H]1Cc2ccccc2CN1)NC1CCCC1	–	–	–	–	–
C=C(C)COc1ccc(-c2nc(N)ncc2-c2ccc(OC)c(OC)c2)c(O)c1	–	–	–	–	–
COc1cc(CNCCCCO)ccc1OCc1ccccc1F	–	–	–	–	–
CSc1ccccc1OCc1cc(C(=O)NC2CCc3ccccc32)no1 (stereo unspecified)	–	–	–	–	–
COc1ccccc1CNC(=O)c1cc(C2CC2)nc2c1cnn2C(C)C	–	–	–	–	–
SMILES	ERp5 block	FN deposition inh	SIRT5 inh	PDI turbidity	AF4-AF9 inh
CCNC(=O)C[C@H]1CC[C@H]2[C@@H](COC[C@@H](O)CN2C(=O)Nc2ccc(C(F)(F)F)cc2)O1	–	–	64.3	·	–
N#Cc1c(F)cccc1N1CCC(C#N)CC1	–	–	–	–	–
O=C(NCCCN1CCOCC1)C(=O)N/N=C/c1c(Cl)cccc1Cl	–	–	–	–	–
CCOC(=O)Cc1csc(NC(=O)Cn2cnc3c2c(=O)n(C)c(=O)n3C)n1	–	–	25	–	–
CCN1CCN(S(=O)(=O)c2ccc(Cl)c(C(=O)N(C)C3CCCCC3)c2)CC1	–	–	·	–	26
Cc1ccc(NC(=O)CNC(=O)c2ccccc2F)cc1Cl	·	–	·	–	·
COc1cc(/C=C2\C(=N)N3N=C(S(C)(=O)=O)SC3=NC2=O)ccc1OC(=O)c1cccs1	–	–	–	–	–
O=C(NCc1ccco1)C(c1cccs1)N(Cc1ccccc1)C(=O)Cn1nnc2ccccc21 (stereo unspecified)	·	·	·	–	·
Nc1nnc(SCC(=O)OCc2ccc(F)cc2)s1	·	–	·	–	·
COc1ccc(-c2nc3ccccc3nc2-c2ccccc2)cc1OC	–	–	17	–	–
CCCc1c(C)[nH]c2ccc(C(=O)O)cc2c1=S	–	–	26	–	–
COc1cc(Cl)c(S(=O)(=O)N2CCCC2)cc1Cl	–	–	–	–	–
N#Cc1c(SCc2cccc(Cl)c2)sc(C(=O)c2ccccc2)c1N	·	·	·	–	·
O=C(O)CCCC[C@@H]1SC[C@@H]2NC(=O)N[C@@H]21	–	·	–	·	97
COC(=O)c1ccc(OCCOc2ccccc2)cc1	·	·	·	–	·
CC(C)[C@@H](C)NC(=O)N(C)C[C@@H]1OCc2ccccc2-c2c(n(C)c3ccccc23)C(=O)N([C@@H](C)CO)C[C@@H]1C	–	–	19	·	–
O=c1c2cc(F)ccc2sn1-c1ccccc1Cl	–	41	–	–	–
Cc1oc(-c2cccs2)nc1CN1CCN(C2CCCC2)C(CCO)C1 (stereo unspecified)	–	–	–	–	–
CCc1nc2ccccc2c(C(=O)OCC(=O)NCCCN2CCCC2=O)c1C	–	–	19	–	·
O=C(O)CNS(=O)(=O)c1ccc(F)cc1	·	–	·	–	·
COc1ccc(C#Cc2ccc([C@H]3[C@@H](CO)N4CCCCN(Cc5ccccc5F)C[C@H]34)cc2)cc1	–	–	–	·	29
CC1CN(CCOc2ccccc2-c2ccccc2)CC(C)O1 (stereo unspecified)	–	–	30.7	–	–
CN(C)c1ccc(NC(=O)Nc2nc(C(N)C3CCCCC3)cs2)cc1 (stereo unspecified)	–	–	–	–	57
Cc1cc(C=O)c(C)n1-c1cccc(C(=O)O)c1	–	–	–	–	–
CC[C@H](C)[C@@H](C(=O)NCCCCCCCCCCC(=O)N1CCNCC1)n1cc(CCCCCN)nn1	–	–	·	–	–
